Reference: ChEMBL document CHEMBL1128333, “Derivatives of cis-2-amino-8-hydroxy-1-methyltetralin: mixed 5-HT1A-receptor agonists and dopamine D2-receptor antagonists” (J Med Chem, 1995)

Assays:
[1] = tested on: Rattus norvegicus; experiment: Cage leaving response was studied in rats after subcutaneous administration of 32 uM/Kg of compound; 0/5; format: functional
[2] = species: Rattus norvegicus; experiment: 5-HT content of rat hippocampus reflecting 5-HT metabolism and turnover; format: functional; set-up: concentration or dose not given beside the values
Outline: (§1)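 Male Sprague–Dawley rats (260–310 g) received compound sc in 0.9% NaCl; saline controls. Rats were decapitated 35–45 min post-injection, and hippocampus and striatum were dissected and frozen. Tissue was homogenized in 0.1 M perchloric acid with α-methyl-5-hydroxytryptophan as internal standard, centrifuged and filtered, then analysed by HPLC-EC at 0.85 V (mobile phase pH 2.69, 35 °C). Values are percent of control, mean ± SEM.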

[3] = species: Rattus norvegicus; experiment: 5-HIAA (5-Hydroxyindoleacetic acid) content of rat hippocampus reflecting 5-HT metabolism and turnover; format: functional; set-up: concentration or dose not given beside the values; outline: as §1
[4] = species: Rattus norvegicus; experiment: DOPAC (3,4-dihydroxyphenylacetic acid) content of rat striatum reflecting DA metabolism and turnover; format: functional; set-up: concentration or dose not given beside the values; outline: as §1
[5] = species: Rattus norvegicus; experiment: Ratio of turnover (DOPAC to DA) in rat brain striatum compared to control.; format: functional; outline: as §1
[6] = tested on: Rattus norvegicus; experiment: Forepaw treading (FPT) behavior was studied in rats after subcutaneous administration of 32 uM/Kg of compound; 5/5; format: functional
[7] = target: T1, 5-hydroxytryptamine receptor 1A (Rattus norvegicus, UniProt P19327); experiment: Binding affinity for 5-hydroxytryptamine 1A receptor in rat brain tissue using [3H]8-OH-DPAT as radioligand; format: tissue-based
T1 sequence (P19327 whole entry): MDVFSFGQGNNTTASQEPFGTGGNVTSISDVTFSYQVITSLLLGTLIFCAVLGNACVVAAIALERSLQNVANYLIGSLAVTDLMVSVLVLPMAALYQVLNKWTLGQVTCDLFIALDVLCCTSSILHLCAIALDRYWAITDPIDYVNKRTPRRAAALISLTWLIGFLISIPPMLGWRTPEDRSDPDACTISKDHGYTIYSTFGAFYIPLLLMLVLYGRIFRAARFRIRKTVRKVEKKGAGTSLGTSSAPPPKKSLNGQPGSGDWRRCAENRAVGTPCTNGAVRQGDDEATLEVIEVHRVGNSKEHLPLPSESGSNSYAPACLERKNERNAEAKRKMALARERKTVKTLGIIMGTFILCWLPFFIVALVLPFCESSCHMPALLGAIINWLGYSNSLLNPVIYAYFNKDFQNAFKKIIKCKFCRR
Outline: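 Membranes from male Sprague–Dawley rat cortex plus hippocampus, homogenized in 50 mM Tris-HCl with 4.0 mM CaCl2 and 5.7 mM ascorbic acid, pH 7.5, and preincubated 10 min at 37 °C with 10 μM pargyline. Assay used 5 mg/mL tissue and 2 nM [3H]-8-OH-DPAT, 10 min at 37 °C. Nonspecific binding was defined with 10 μM 5-HT. Bound ligand was separated on GF/B filters and counted; data were fitted by nonlinear regression.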

[8] = species: Rattus norvegicus; experiment: DA (dopamine) content of rat striatum reflecting DA metabolism and turnover; format: functional; outline: as §1
[9] = tested on: Rattus norvegicus; experiment: Change in body temperature in rats after subcutaneous administration; format: functional
Outline: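 Rectal temperature was taken with an electrical thermometer, probe inserted 3.5 cm, before and 30 min after sc injection in 0.9% NaCl. Values are the change from the preinjection reading, analysed by Tukey HSD versus saline-treated rats. Male Sprague–Dawley rats, 260–310 g.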

[10] = species: Rattus norvegicus; experiment: HVA (Homovanillic acid)content of rat striatum reflecting DA metabolism and turnover; format: functional; set-up: concentration or dose not given beside the values
[11] = tested on: Rattus norvegicus; experiment: Flat body posture behavior was studied in rats after subcutaneous administration of 32 uM/Kg of compound; 5/5; format: functional
[12] = species: Rattus norvegicus; experiment: Ratio of serotonin turnover (5HIAA to 5-HT) in rat brain hippocampus compared to control; format: functional; outline: as §1
[13] = tested on: Rattus norvegicus; experiment: Forepaw treading (FPT) behavior was studied in rats after subcutaneous administration of 32 uM/Kg of compound; 0/5; format: functional
[14] = tested on: Rattus norvegicus; experiment: Cage leaving response was studied in rats after subcutaneous administration of 32 uM/Kg of compound; 4/5; format: functional
[15] = tested on: Rattus norvegicus; experiment: Flat body posture behavior was studied in rats after subcutaneous administration of 32 uM/Kg of compound; 0/5; format: functional
[16] = target: D(2) dopamine receptor (Homo sapiens, UniProt P14416); experiment: In vitro binding affinity towards human Dopamine receptor D2A was determined in mouse fibroblast LtK cells using [3H]raclopride; format: cell-based
Outline: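 Membranes from Ltk− mouse fibroblasts stably expressing human D2A receptors, at 80–100 pM receptor. Buffer was 50 mM Tris-HCl, 120 mM NaCl, 5 mM KCl, 1.5 mM CaCl2, 4 mM MgCl2, 1 mM EDTA, pH 7.4. Incubation with [3H]raclopride was 60 min at 22 °C, in duplicate, with 1 μM (+)-butaclamol for nonspecific binding. Bound ligand was separated on GF/B filters; data were fitted by nonlinear regression.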

[17] = tested on: Rattus norvegicus; experiment: Flat body posture behavior was studied in rats after subcutaneous administration of 32 uM/Kg of compound; 0/4; format: functional
Outline: (§2)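 Test compounds were given at 32 μmol/kg and the reference 5-HT1A agonist at 1 μmol/kg. Flat body posture, forepaw treading and hind limb abduction were each scored as absent or present. Values are animals showing the behavior out of animals tested, analysed by Fisher's exact test. Male Sprague–Dawley rats, 260–310 g.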

[18] = tested on: Rattus norvegicus; experiment: Forepaw treading (FPT) behavior was studied in rats after subcutaneous administration of 32 uM/Kg of compound; 0/4; format: functional; outline: as §2
[19] = tested on: Rattus norvegicus; experiment: Cage leaving response was studied in rats after subcutaneous administration of 32 uM/Kg of compound; 3/4; format: functional

Sequence of D(2) dopamine receptor (P14416 whole entry): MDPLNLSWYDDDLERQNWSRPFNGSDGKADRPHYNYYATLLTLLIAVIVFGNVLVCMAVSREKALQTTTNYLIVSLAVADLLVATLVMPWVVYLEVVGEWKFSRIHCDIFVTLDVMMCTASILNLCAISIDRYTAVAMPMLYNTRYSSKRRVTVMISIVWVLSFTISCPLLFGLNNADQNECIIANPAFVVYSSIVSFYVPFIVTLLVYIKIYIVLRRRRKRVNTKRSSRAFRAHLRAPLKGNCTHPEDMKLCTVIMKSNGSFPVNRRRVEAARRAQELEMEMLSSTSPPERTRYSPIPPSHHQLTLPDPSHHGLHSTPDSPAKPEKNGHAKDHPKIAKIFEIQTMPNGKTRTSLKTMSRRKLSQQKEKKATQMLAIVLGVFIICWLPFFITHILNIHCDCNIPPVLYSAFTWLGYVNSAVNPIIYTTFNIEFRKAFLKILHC

SMILES: CCCN(CCC)[C@@H]1CCc2cccc(C(=O)NC(C)C)c2[C@@H]1C
- Cage leaving [1]: 0
- Control [2]: 123%
- Control [3]: 66%
- Control [4]: 74%
- Ratio [5]: 76
- FPT [6]: 5
- Ki [7]: 38 nM
- Control [8]: 99%
- Change of body temperature [9]: -2.5 °C
- Control [10]: 94%
- FBP [11]: 5
- Ratio [12]: 54

SMILES: CCCN(C(C)C)[C@H]1CCc2cccc(O)c2[C@H]1C
- Control [2]: 97%
- Control [3]: 79%
- Control [4]: 86%
- FPT [13]: 0
- Ratio [5]: 77
- Control [8]: 110%
- Cage leaving [14]: 4
- Change of body temperature [9]: -0.1 °C
- Control [10]: 100%
- FBP [15]: 0
- Ratio [12]: 80

SMILES: CCCN(C(C)C)[C@@H]1CCc2cccc(O)c2[C@@H]1C
- Control [2]: 96%
- Control [3]: 93%
- Control [4]: 116%
- Ki [16]: 614 nM
- FPT [13]: 0
- Ratio [5]: 155
- Ki [7]: 81 nM
- Control [8]: 74%
- Cage leaving [14]: 4
- Change of body temperature [9]: -0.3 °C
- Control [10]: 225%
- FBP [15]: 0
- Ratio [12]: 97

SMILES: CCCN(CCC)[C@H]1CCc2cccc(C(=O)c3ccccc3)c2[C@H]1C
- Control [2]: 93%
- Control [3]: 114%
- Control [4]: 112%
- FPT [13]: 0
- Ratio [5]: 109
- Control [8]: 102%
- Cage leaving [14]: 4
- Change of body temperature [9]: 0 °C
- Control [10]: 97%
- FBP [15]: 0
- Ratio [12]: 123

SMILES: CCCN(CCC)[C@@H]1CCc2cccc(C(C)=O)c2[C@@H]1C
- Cage leaving [1]: 0
- Control [2]: 99%
- Control [3]: 96%
- Control [4]: 192%
- Ki [16]: 40 nM
- Ratio [5]: 200
- FPT [6]: 5
- Ki [7]: 0.56 nM
- Control [8]: 95%
- Change of body temperature [9]: -1.7 °C
- Control [10]: 203%
- FBP [11]: 5
- Ratio [12]: 97

SMILES: CCCN(CCC)[C@@H]1CCc2cccc(OS(=O)(=O)C(F)(F)F)c2[C@@H]1C
- Control [2]: 105%
- Control [3]: 87%
- Control [4]: 105%
- Ki [16]: 124 nM
- FPT [13]: 0
- Ratio [5]: 97
- Ki [7]: 6.7 nM
- Control [8]: 108%
- Cage leaving [14]: 4
- Change of body temperature [9]: 0 °C
- Control [10]: 102%
- FBP [15]: 0
- Ratio [12]: 82

SMILES: CCCN(CCC)[C@H]1CCc2cccc(-c3ccco3)c2[C@H]1C
- Control [2]: 108%
- Control [3]: 121%
- Control [4]: 102%
- FBP [17]: 0
- Ratio [5]: 98
- Ki [7]: 44 nM
- FPT [18]: 0
- Control [8]: 103%
- Cage leaving [19]: 3
- Change of body temperature [9]: 0.1 °C
- Control [10]: 109%
- Ratio [12]: 107

SMILES: CCCN(CCC)[C@H]1CCc2cccc(C(C)=O)c2[C@H]1C
- Control [2]: 99%
- Control [3]: 93%
- Control [4]: 130%
- FBP [17]: 0
- Ratio [5]: 110
- Ki [7]: 138 nM
- FPT [18]: 0
- Control [8]: 95%
- Cage leaving [19]: 3
- Change of body temperature [9]: 0.1 °C
- Control [10]: 93%
- Ratio [12]: 93

SMILES: CCCN(CCC)[C@@H]1CCc2cccc(C(=O)OC)c2[C@@H]1C
- Cage leaving [1]: 0
- Control [2]: 122%
- Control [3]: 78%
- Control [4]: 167%
- Ki [16]: 58.8 nM
- Ratio [5]: 152
- FPT [6]: 5
- Control [8]: 112%
- Change of body temperature [9]: -2.7 °C
- Control [10]: 194%
- FBP [11]: 5
- Ratio [12]: 64

SMILES: CCCN(CCC)[C@@H]1CCc2cccc(C(=O)c3ccccc3)c2[C@@H]1C
- Control [2]: 101%
- Control [3]: 92%
- Control [4]: 117%
- FPT [13]: 0
- Ratio [5]: 110
- Ki [7]: 2.6 nM
- Control [8]: 105%
- Cage leaving [14]: 4
- Change of body temperature [9]: 0.1 °C
- Control [10]: 111%
- FBP [15]: 0
- Ratio [12]: 89

SMILES: CCCN(CCC)[C@H]1CCc2cccc(C(=O)NC(C)C)c2[C@H]1C
- Control [2]: 104%
- Control [3]: 97%
- Control [4]: 59%
- FPT [13]: 0
- Ratio [5]: 74
- Ki [7]: > 1000 nM
- Control [8]: 82%
- Cage leaving [14]: 4
- Change of body temperature [9]: 0 °C
- Control [10]: 76%
- FBP [15]: 0
- Ratio [12]: 92

SMILES: CCCN(CCC)[C@@H]1CCc2cccc(-c3ccco3)c2[C@@H]1C
- Control [2]: 110%
- Control [3]: 111%
- Control [4]: 116%
- FBP [17]: 0
- Ratio [5]: 128
- Ki [7]: > 1000 nM
- FPT [18]: 0
- Control [8]: 91%
- Cage leaving [19]: 3
- Change of body temperature [9]: 0.1 °C
- Control [10]: 107%
- Ratio [12]: 101
